Consider four molecules from ChEMBL document CHEMBL1154674, “Synthesis and evaluation of three 18F-labeled aminophenylbenzothiazoles as amyloid imaging agents” (J Med Chem, 2009).

Holding throughout (format): ADME, organism-based, Macaca mulatta
Data set [1] in a line: Drug level in normal rhesus monkey cerebellum assessed as standard uptake value at 152.9 MBq, iv after 32.5 mins by microPET. As to conditions: in vivo. The procedure, abridged: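 Single normal rhesus monkey; tracer given iv via the vena saphena, 1 day apart from the other tracer injections. Dynamic μPET ran 90 min (5×60 s, 5×120 s, 9×300 s, 3×600 s). Images were reconstructed by filtered back projection with a RAMP filter. Regional time-activity curves were expressed as SUV.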

The nature of data set [2]: Drug level in normal rhesus monkey cerebellum assessed as standard uptake value at 152.9 MBq, iv after 52.5 mins by microPET. As to conditions: in vivo, 0.875 h. The procedure, abridged:
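One normal rhesus monkey received each tracer via the vena saphena, with 1 day between injections. Dynamic μPET ran 180 min for 18F tracers (5×60 s, 5×120 s, 9×300 s, 12×600 s) and 90 min for the 11C tracer (5×60 s, 5×120 s, 9×300 s, 3×600 s). Filtered back-projection reconstruction (RAMP filter) was used. Time-activity curves were drawn to give regional SUV.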

Data set [3] is described as follows: Drug level in normal rhesus monkey thalamus assessed as standard uptake value at 152.9 MBq, iv after 37.5 mins by microPET. The conditions noted are these: in vivo, 0.625 h.
Data set [4] can be described thus: Drug level in normal rhesus monkey parietal cortex assessed as standard uptake value at 152.9 MBq, iv after 12 mins by microPET. The conditions noted are these: in vivo, 0.2 h.
Data set [5] in a line: Drug level in normal rhesus monkey parietal cortex assessed as standard uptake value at 152.9 MBq, iv after 75 mins by microPET. As to conditions: in vivo, 1.25 h.
A short description of data set [6]: Drug level in normal rhesus monkey thalamus assessed as standard uptake value at 109.4 MBq, iv after 117 mins by microPET. As to conditions: in vivo, 1.95 h.
The nature of data set [7]: Drug level in normal rhesus monkey pons assessed as standard uptake value at 109.4 MBq, iv after 0.875 mins by microPET. As to conditions: in vivo, 52 s.
A short description of data set [8]: Drug level in normal rhesus monkey pons assessed as standard uptake value at 109.4 MBq, iv after 47.5 mins by microPET. As to conditions: in vivo.
The nature of data set [9]: Drug level in normal rhesus monkey pons assessed as standard uptake value at 109.4 MBq, iv after 105 mins by microPET. As to conditions: in vivo, 1.75 h.
Data set [10] can be described thus: Drug level in normal rhesus monkey cerebellum assessed as standard uptake value at 109.4 MBq, iv after 81 mins by microPET. The conditions noted are these: in vivo, 1.35 h.
Data set [11] is described as follows: Drug level in normal rhesus monkey frontal cortex assessed as standard uptake value at 109.4 MBq, iv after 0.125 mins by microPET. The conditions noted are these: in vivo, 7 s.
Data set [12] is described as follows: Drug level in normal rhesus monkey frontal cortex assessed as standard uptake value at 109.4 MBq, iv after 3.5 mins by microPET. As to conditions: in vivo. Summed up:
(§1)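 One normal rhesus monkey, each tracer given iv via the vena saphena (81.2, 96.3 or 109.4 MBq), with 1 day between tracer injections. Dynamic brain μPET over 180 min used frames of 5 × 60 s, 5 × 120 s, 9 × 300 s and 12 × 600 s. Images were reconstructed by filtered back projection with a RAMP filter. Regional time-activity curves were expressed as SUV.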

A short description of data set [13]: Drug level in normal rhesus monkey frontal cortex assessed as standard uptake value at 109.4 MBq, iv after 81 mins by microPET. The conditions noted are these: in vivo, 1.35 h.
Data set [14] can be described thus: Drug level in normal rhesus monkey thalamus assessed as standard uptake value at 109.4 MBq, iv after 37.5 mins by microPET. As to conditions: in vivo, 0.625 h.
A short description of data set [15]: Drug level in normal rhesus monkey thalamus assessed as standard uptake value at 109.4 MBq, iv after 47.5 mins by microPET. The conditions noted are these: in vivo.
The nature of data set [16]: Drug level in normal rhesus monkey white matter assessed as standard uptake value at 109.4 MBq, iv after 32.5 mins by microPET. The conditions noted are these: in vivo.
Data set [17] can be described thus: Drug level in normal rhesus monkey parietal cortex assessed as standard uptake value at 96.3 MBq, iv after 32.5 mins by microPET. As to conditions: in vivo.
Data set [18] in a line: Drug level in normal rhesus monkey parietal cortex assessed as standard uptake value at 96.3 MBq, iv after 47.5 mins by microPET. The conditions noted are these: in vivo.
Data set [19] is described as follows: Drug level in normal rhesus monkey thalamus assessed as standard uptake value at 96.3 MBq, iv after 10 mins by microPET. As to conditions: in vivo.
The nature of data set [20]: Drug level in normal rhesus monkey thalamus assessed as standard uptake value at 96.3 MBq, iv after 155 mins by microPET. The conditions noted are these: in vivo.
Data set [21] in a line: Drug level in normal rhesus monkey parietal cortex assessed as standard uptake value at 96.3 MBq, iv after 1.5 mins by microPET. As to conditions: in vivo, 0.025 h.
Data set [22] can be described thus: Drug level in normal rhesus monkey parietal cortex assessed as standard uptake value at 96.3 MBq, iv after 10 mins by microPET. As to conditions: in vivo.
The nature of data set [23]: Drug level in normal rhesus monkey cerebellum assessed as standard uptake value at 96.3 MBq, iv after 85 mins by microPET. The conditions noted are these: in vivo. The procedure, abridged:
as §1

A short description of data set [24]: Drug level in normal rhesus monkey frontal cortex assessed as standard uptake value at 96.3 MBq, iv after 6 mins by microPET. The conditions noted are these: in vivo, 0.1 h.
Data set [25] in a line: Drug level in normal rhesus monkey frontal cortex assessed as standard uptake value at 96.3 MBq, iv after 57.5 mins by microPET. The conditions noted are these: in vivo.
Data set [26] in a line: Drug level in normal rhesus monkey white matter assessed as standard uptake value at 96.3 MBq, iv after 12 mins by microPET. As to conditions: in vivo, 0.2 h.
A short description of data set [27]: Drug level in normal rhesus monkey white matter assessed as standard uptake value at 96.3 MBq, iv after 47.5 mins by microPET. The conditions noted are these: in vivo.
Data set [28] in a line: Drug level in normal rhesus monkey pons assessed as standard uptake value at 81.2 MBq, iv after 8 mins by microPET. As to conditions: in vivo.
Data set [29] can be described thus: Drug level in normal rhesus monkey parietal cortex assessed as standard uptake value at 81.2 MBq, iv after 14 mins by microPET. As to conditions: in vivo.
The nature of data set [30]: Drug level in normal rhesus monkey white matter assessed as standard uptake value at 81.2 MBq, iv after 3.5 mins by microPET. As to conditions: in vivo.
A short description of data set [31]: Drug level in normal rhesus monkey white matter assessed as standard uptake value at 81.2 MBq, iv after 32.5 mins by microPET. The conditions noted are these: in vivo.
Data set [32] can be described thus: Drug level in normal rhesus monkey thalamus assessed as standard uptake value at 81.2 MBq, iv after 4.5 mins by microPET. As to conditions: in vivo, 0.075 h.
Data set [33] in a line: Drug level in normal rhesus monkey frontal cortex assessed as standard uptake value at 81.2 MBq, iv after 105 mins by microPET. The conditions noted are these: in vivo, 1.75 h. Summed up: (§2)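 Single normal rhesus monkey; each tracer given iv via the vena saphena, with 1 day between tracer injections. Dynamic μPET ran 180 min (5×60 s, 5×120 s, 9×300 s, 12×600 s). Images were reconstructed by filtered back projection with a RAMP filter. Regional time-activity curves were expressed as SUV.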

A short description of data set [34]: Drug level in normal rhesus monkey frontal cortex assessed as standard uptake value at 81.2 MBq, iv after 12 mins by microPET. As to conditions: in vivo, 0.2 h. Summed up:
as §2

Data set [35] in a line: Drug level in normal rhesus monkey cerebellum assessed as standard uptake value at 81.2 MBq, iv after 8 mins by microPET. The conditions noted are these: in vivo. Summed up:
as §1

With `[11CH3]Nc1ccc(-c2nc3ccc(O)cc3s2)cc1` [PITTSBURGH COMPOUND B], the SUV in data set [1] was determined as 1.143; in data set [2], 0.813; in [3] it was 1.364; in data set [4] it was 2.062; in [5], 0.682.
As for `Nc1ccc2nc(-c3ccc([18F])cc3)sc2c1`, the SUV in [6] is given as 4.66; in [7], 1.85; in data set [8], 4.7; in data set [9], 4.79; in [10] it was 2.87; in data set [11], -0.06. Besides, the SUV in data set [12] was determined as 4.99; in data set [13], 4.41; in data set [14] it was 5.66; in data set [15], 5.56; in data set [16] it was 3.36.
Regarding `CN(C)c1ccc2nc(-c3ccc([18F])cc3)sc2c1`, the SUV in [17] was found to be 1.9; in data set [18], 1.72; in data set [19] it was 2.12; in data set [20], 1.92; in data set [21], 1.7; in [22], 2.26. Moreover, the SUV in data set [23] is given as 1.03; in [24], 1.97; in data set [25], 2.01; in [26], 1.31; in [27] it was 1.37.
Regarding `CNc1ccc2nc(-c3ccc([18F])cc3)sc2c1`, the SUV in data set [28] was 5.089; in [29], 4.798; in data set [30] it was 3.019; in [31], 3.799; in data set [32], 4.054; in data set [33] it was 4.68. The SUV in data set [34] came out at 5.988; in data set [35], 2.781.
